Our source for the Potency ratio values is ChEMBL document CHEMBL1126626, “Synthesis and pharmacological evaluation of (nitrooxy)alkyl apovincaminates” (1993).

Test [1] has as its system Canis familiaris. Description: Effect on femoral blood flow (FBF) was studied, after intra arterial administration in anesthetized dogs relative to vinpocetine. Format: functional, Canis lupus familiaris. In outline:
(§1)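 Compounds were given intraarterially to anesthetized dogs. Dose-response curves were built from peak response values. Potency was expressed as a ratio to vinpocetine, set at 1.0.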

In test [2] the test system is Canis familiaris. As to the kind of experiment: Effect on vertebral blood flow (VBF) was studied, after intra arterial administration in anesthetized dogs relative to vinpocetine. Format: functional, Canis lupus familiaris. In outline: as §1

Regarding `CCOC(=O)C1=C[C@]2(CC)CCCN3CCc4c(n1c1ccccc41)[C@@H]32` [VINPOCETINE], the Potency ratio in test [1] and in test [2] was 1 in each case.

As to `CC[C@@]12C=C(C(=O)OCCO[N+](=O)[O-])n3c4c(c5ccccc53)CCN(CCC1)[C@H]42`, the Potency ratio in test [1] worked out at 4.72; in test [2] it was 3.83.

For the molecule `CC[C@@]12C=C(C(=O)OCCCCCCCCO[N+](=O)[O-])n3c4c(c5ccccc53)CCN(CCC1)[C@H]42`, the Potency ratio was 0.34 in test [1] and 0.35 in test [2].

For the molecule `CC[C@@]12C=C(C(=O)OCCCCCO[N+](=O)[O-])n3c4c(c5ccccc53)CCN(CCC1)[C@H]42`, the Potency ratio in test [1] is 1.07; in test [2] it was 1.09.

Take `CC[C@@]12C=C(C(=O)OCCO[N+](=O)[O-])n3c4c(c5ccc(Br)cc53)CCN(CCC1)[C@H]42`: the Potency ratio was found to be 0.36 in test [1] and 0.58 in test [2].

As for `CC[C@@]12C=C(C(=O)OCCCCCCCCCCCO[N+](=O)[O-])n3c4c(c5ccccc53)CCN(CCC1)[C@H]42`, the values for the Potency ratio in test [1] and in test [2] were 0.38 and 0.33, respectively.

For `CC[C@]12CCCN3CCc4c(n(c5cc(Br)ccc45)[C@@](O)(C(=O)OC)C1)[C@@H]32` [BROVINCAMINE], the values for the Potency ratio in test [1] and in test [2] were 0.28 and 0.17, respectively.

For the molecule `CC[C@@]12C=C(C(=O)OCCCO[N+](=O)[O-])n3c4c(c5ccccc53)CCN(CCC1)[C@H]42`, the results for the Potency ratio in test [1] and in test [2] were 1.91 and 1.85, respectively.

In the case of `CC[C@@]12C=C(C(=O)OCCCCO[N+](=O)[O-])n3c4c(c5ccccc53)CCN(CCC1)[C@H]42`, the Potency ratio is recorded as 1.63 in test [1] and 1.25 in test [2].

As for `CC[C@@]12C=C(C(=O)OCCCCCCCCCO[N+](=O)[O-])n3c4c(c5ccccc53)CCN(CCC1)[C@H]42`, the Potency ratio in test [1] turned out to be 0.15; in test [2], 0.33.

Consider `CC[C@@]12C=C(C(=O)OCCCCCCCO[N+](=O)[O-])n3c4c(c5ccccc53)CCN(CCC1)[C@H]42`, for which the results for the Potency ratio in test [1] and in test [2] were 0.67 and 0.82, respectively.

In the case of `CC[C@@]12C=C(C(=O)OCCCCCCO[N+](=O)[O-])n3c4c(c5ccccc53)CCN(CCC1)[C@H]42`, the Potency ratio in test [1] is recorded as 0.84; in test [2], 0.99.

In the case of `CC[C@@]12C=C(C(=O)OCCCCCCCCCCO[N+](=O)[O-])n3c4c(c5ccccc53)CCN(CCC1)[C@H]42`, the values for the Potency ratio in test [1] and in test [2] were 0.16 and 0.48, respectively.
